# Compound activity deposited in PubChem by The Scripps Research Institute Molecular Screening Center.
# CHO-K1 Ca antag = M1 antagonist counterscreen hit in parental CHO-K1 cells; ATP-induced calcium, Fluo-8 fluorescence; inhibition, % at 3 µM; actives 0.6% (n = 360,000);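 active = inhibition above a per-plate cutoff, the plate's mean sample inhibition plus 3 SD, cut at about 24% in these data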;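 note: 0% = DMSO plus EC80 ATP and 100% = DMSO alone without ATP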
# M5 PAM = human M5 muscarinic receptor positive allosteric modulators, primary screen, CHO-K1 cells, Fluo-8 calcium fluorescence; AID 624038, 2012; actives 0.3% (n = 360,000); CHO-K1 hM5, ACh EC20 PAM; 0% = ACh EC20, 100% = ACh EC100; activation, % at 3 µM; Muscarinic acetylcholine receptor M5 (Homo sapiens), P08912;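 active = activation above the run cutoff, the mean activation of all test compounds plus 3 SD, cut at about 18% in these data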
# Target sequence (P08912 whole entry, looked up): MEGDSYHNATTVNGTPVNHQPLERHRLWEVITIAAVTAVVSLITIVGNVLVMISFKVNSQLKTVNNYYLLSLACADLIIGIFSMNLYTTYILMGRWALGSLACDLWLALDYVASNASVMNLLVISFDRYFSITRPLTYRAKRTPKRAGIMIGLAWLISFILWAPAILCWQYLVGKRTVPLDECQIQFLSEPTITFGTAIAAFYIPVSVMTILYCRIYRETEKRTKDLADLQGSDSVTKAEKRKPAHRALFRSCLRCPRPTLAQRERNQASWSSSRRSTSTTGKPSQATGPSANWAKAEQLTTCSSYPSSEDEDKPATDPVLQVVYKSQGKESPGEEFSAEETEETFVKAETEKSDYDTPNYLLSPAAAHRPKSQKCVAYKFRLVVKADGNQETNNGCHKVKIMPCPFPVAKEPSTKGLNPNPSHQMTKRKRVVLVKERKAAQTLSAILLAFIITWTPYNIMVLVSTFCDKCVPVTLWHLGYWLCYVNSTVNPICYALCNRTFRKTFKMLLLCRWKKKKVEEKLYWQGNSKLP
#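 Measured by: Fluo-8 calcium fluorescence; material: human M5 receptor in CHO-K1 cells; schedule: Post-acetylcholine fluorescence recording 140 s; benchmarks: low control EC20 acetylcholine (0%), high control EC100 acetylcholine (100%); read-out: Max/basal fluorescence ratio as % of EC20–EC100 ACh window; compound: single dose, 3 µM nominal final test concentration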
# CHO-K1 Ca ag = counter-screen for M1 agonists: effect in parental CHO-K1 cells; Fluo-8 calcium fluorescence; scaled to maximal ATP response, vehicle zero; activation, % at 3 µM; actives 0.48% (n = 360,000); AID 602248, 2012; in the data active = activation above about 15%;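 note: untransfected CHO-K1 host cells lacking M1 receptor as counterscreen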
# CHRM5 agonist = human M5 muscarinic receptor agonists, primary screen, CHO-K1 cells, Fluo-8 calcium fluorescence; Muscarinic acetylcholine receptor M5 (Homo sapiens), P08912; CHO-K1 hM5 cells; 0% DMSO wells, 100% maximal acetylcholine response; activation, % at 3 µM; actives 0.19% (n = 360,000); AID 624037, 2012;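 active = activation above the run's mean over test compounds plus 3 SD, cut at about 23% in these data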;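 note: signal is peak over basal fluorescence ratio across the kinetic read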
# CHRM5 antagonist = human M5 muscarinic receptor antagonists, primary screen, CHO cells, Fluo-8 calcium fluorescence | CHO-hM5 cells, ACh EC80 | AID 624040, 2012 | inhibition, % at 3 µM | actives 0.59% (n = 360,000) | Muscarinic acetylcholine receptor M5 (Homo sapiens), P08912;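 active = inhibition above a per-plate cutoff, the mean of that plate's test compounds plus 3 SD, cut at about 27% in these data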;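 note: 0% = acetylcholine EC80 with DMSO and 100% = DMSO without agonist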
# CHO-K1 Ca PAM = nonselective calcium activators in parental CHO-K1 cells, primary screen, counter-screen for M1 PAM project, cell-based, Fluo-8 calcium fluorescence, full deck, 1536-well; ATP EC20; 0% at ATP EC20, 100% at ATP max; activation, % at 3 µM; actives 0.02% (n = 360,000); AID 602247, 2012;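 active = activation above the run cutoff, the mean activation of all test compounds plus 3 SD, cut at about 40% in these data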;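 note: peak over basal fluorescence ratio in a 140 s read after ATP addition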
# Active calls of the source: *; nt = no result given. Sampled rows, rich in hits. Any-hit rate of the full collection: about 1.7%.
SMILES,CHO-K1 Ca antag,M5 PAM,CHO-K1 Ca ag,CHRM5 agonist,CHRM5 antagonist,CHO-K1 Ca PAM
Cc1cc(C)c(C#N)c(SCc2nnc(-c3ccccc3[N+](=O)[O-])o2)n1,18,-21,7,-2,47*,-6
OCCN(CC#CC(O)(c1ccccc1)c1ccccc1)CCO,-5,-3,0,-19,7,-1
CC(C)C[C@H]1COCCS(=O)(=O)N1Cc1cccc(C(F)(F)F)c1,-9,5,0,-6,-1,-2
CC(C)CN1C(=O)C(=O)N(CC(=O)c2ccc3c(c2)OCO3)C1=O,0,-2,0,2,6,-25
O=C(CNCC1(N2CCOCC2)CCCCC1)Nc1ccc(Cl)cc1,7,18*,0,2,10,-15
Oc1ccc2ccccc2c1C=NNc1ccccn1,-1,-10,0,2,4,0
O=C(C1CC(=O)N(C2CCCC2)C1)N1CCC(Cc2ccccc2)CC1 (stereo unspecified),-17,-4,2,6,-6,-12
O=C1NC(=S)NC1=Cc1ccccc1O,23,-27,17*,110*,31*,-17
CCOC(=O)CN1c2ccccc2NC(=O)CC1C (stereo unspecified),-29,-1,1,0,6,43*
CC(C)CC(=O)Nc1ccc(S(=O)(=O)N2CCCC2)cc1,0,-3,1,-5,28*,-2
O=c1oc2ccccc2c(Nc2ccc(Cl)cc2)c1[N+](=O)[O-],-4,-13,12,5,7,4
CC12CCC(=O)N1C(C(=O)Nc1cc(C(F)(F)F)ccc1N1CCOCC1)CS2 (stereo unspecified),0,-4,1,0,-8,-8
CCOc1ccc(CN2CCC(C(=O)N3CCN(c4ccccc4F)CC3)CC2)cc1OC,-7,3,1,2,-5,9
CN(C)C=Nc1c(Br)cc(Br)c2nonc12,17,-14,18*,24*,15,4
CCOC(=O)C1(Cc2ccc(OC)cc2)CCN(C(=O)CN2CCCCC2=O)CC1,-9,-9,0,-2,28*,14
COC(=O)[C@@]1(Sc2ccc(C)cc2)CC(=O)N(c2ccccc2)[C@@H]1c1ccccc1,10,-22,6,-2,30*,-5
CN1CCCC1c1cccnc1 (stereo unspecified),-2,1,2,1,-2,-3
Cc1ccc(C(=O)NCC(=O)NCC(=O)OCc2ccc(Oc3ccc([N+](=O)[O-])cc3)cc2)cc1,6,-22,7,2,31*,14
CCC(=O)OCCNc1cc(SCCC(=O)OC)c2nonc2c1[N+](=O)[O-],4,-5,0,-5,4,6
CCCn1cnc2c(=O)oc3ccccc3c21,-1,30*,0,-1,-2,-3
COc1ccc(C2c3cc(OC)c(OC)cc3CCN2S(C)(=O)=O)cc1OC (stereo unspecified),-1,7,0,4,-12,14
CCn1c(SCC(=O)N/N=C/c2ccccc2OCC(=O)O)nnc1-c1ccc(C)cc1,9,26*,1,7,37*,14
CCOC(=O)C1CCN(CC(C)(C)NS(=O)(=O)c2ccccc2)CC1,-1,-3,19*,-3,-1,1
COCCNC(=O)C1(C)CCCN(C(=O)c2ccccc2OC)C1 (stereo unspecified),-1,-2,0,-2,-6,-4
O=c1nc(SCc2ccccc2Cl)nc(-c2ccc(Cl)cc2)[nH]1,-8,1,0,2,-6,14
Cc1cccc(NC(=O)C(=O)C2C(=O)Nc3ccccc32)c1 (stereo unspecified),-12,19*,1,2,-6,20
O=C(CSc1ccc2nnc(CCNC(=O)c3ccccc3)n2n1)NCc1ccco1,-3,-7,1,-6,28*,3
